Measurements reported in ChEMBL document CHEMBL1158641, “Total synthesis of (+/-)-elegansidiol, (+/-)-farnesiferol B, and (+/-)-farnesiferol D” (2010).
Calls of active or inactive are those of the source. The calls are words filed in the database; no cut-off is given here.

Tests used:
[1] = system: A549; experiment: Cytotoxicity against human A549 cells after 48 hrs by SRB assay; type: functional
Method in brief: (§1)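 Compounds tested at […], triplicate wells, 48 h continuous exposure. SRB staining (0.4% in 1% acetic acid, 20 min RT), dye eluted with 10 mM trizma base, absorbance 540 nm (690 nm reference). GI50 from net-growth formula; experiments repeated three times.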

[2] = system: SK-N-SH; experiment: Cytotoxicity against human SK-N-SH cells after 48 hrs by SRB assay; type: functional; method in brief: as §1

SMILES | GI50 ([1]; A549, 48 h) [µM] | LC50 ([1]; A549, 48 h) [µM] | GI50 [2] | LC50 [2] | GI50 [1] | LC50 [1]
C=C1CC[C@@H](O)C(C)(C)[C@@H]1CCC(C)=CCOc1ccc2ccc(=O)oc2c1 (mixture of isomers) | 25 | 46 | inactive | inactive |  | 
C=C1CC[C@H](O)C(C)(C)[C@@H]1CCC(C)=CCOc1ccc2ccc(=O)oc2c1 (mixture of isomers) |  |  | inactive | inactive | inactive | inactive
C=C1CC[C@H](O)C(C)(C)[C@@H]1CC/C(C)=C/CO (racemic) |  |  | inactive | inactive | inactive | inactive
COC(=O)Nc1nc2cc(C(=O)c3cccs3)ccc2[nH]1 [NOCODAZOLE] | 0.5 |  | 0.65 µM |  |  | 
